TNAP inh no acc = TNAP (human) inhibition, acceptor-free conditions; purified TNAP, CDP-star luminescence, 30 min; inhibition, % at 20 µM; P05186; 200,000 tested, 0.26% active; AID 1012;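 active means tissue-nonspecific alkaline phosphatase inhibition above about 50% at 20 µM in the single-dose screen, limit read from the data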;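 further: 0% = DMSO negative control and 100% = EDTA positive control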
Target sequence (P05186 whole entry, looked up): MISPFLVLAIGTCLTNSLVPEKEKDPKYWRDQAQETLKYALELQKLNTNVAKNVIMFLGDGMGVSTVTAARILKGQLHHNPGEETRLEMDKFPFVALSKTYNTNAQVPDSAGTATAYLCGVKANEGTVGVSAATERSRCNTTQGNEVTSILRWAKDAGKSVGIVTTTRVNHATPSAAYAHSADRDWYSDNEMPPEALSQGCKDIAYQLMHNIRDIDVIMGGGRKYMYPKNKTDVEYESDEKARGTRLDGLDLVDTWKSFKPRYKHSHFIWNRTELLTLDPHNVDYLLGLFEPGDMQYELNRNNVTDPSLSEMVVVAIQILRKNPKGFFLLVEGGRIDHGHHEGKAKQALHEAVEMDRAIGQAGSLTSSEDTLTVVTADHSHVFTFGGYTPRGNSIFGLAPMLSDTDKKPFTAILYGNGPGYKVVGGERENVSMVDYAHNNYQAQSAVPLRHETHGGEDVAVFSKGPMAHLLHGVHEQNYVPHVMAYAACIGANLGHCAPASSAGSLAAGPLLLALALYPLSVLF
PTEN del growth = PTEN-deleted cell growth suppression; HCT116 PTEN-null viability, CellTiter-Glo, 60 h; hits give low values; viability, % at 10 µM; 140,000 tested, 1.2% active; AID 827;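 active means viability at or below a set limit, 4 SD under the median of all tested compounds, cut at about 3.7% in these data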;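 further: PTEN knockout HCT116 line with beta catenin targeted HCT116 as companion control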
TNAP act hiacc = TNAP (human) activation, high acceptor | 200,000 tested, under 10 active | purified TNAP, CDP-star luminescence, 1 M DEA, 30 min; hits give high values; 0 = EDTA background, 1 = DMSO-only activity | activation factor at 20 µM | P05186;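 active means activation factor at least 2 at 20 µM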
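Measured by: Luminescent substrate turnover signal | Test system: Human TNAP | Input: TNAP 1/800 final | Dosing: 20 µM single point | Schedule: 30 min, room temperature | Controls: EDTA wells as negative control, DMSO wells as positive control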
TNAP inh hiacc = inhibitors of human TNAP at high phosphate acceptor concentration | P05186 | purified TNAP, CDP-star luminescence, 1 M DEA | inhibition, % at 20 µM | 200,000 tested, 0.03% active | AID 1135;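 active means over 50% inhibition of tissue-nonspecific alkaline phosphatase at 20 µM in the single-dose screen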;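 further: plate controls were DMSO wells for no effect and EDTA-quenched wells as full inhibition for full effect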
L major viab = Leishmania major promastigote growth inhibition. 200,000 tested, 9% active. inhibition, % at 10 µM. Leishmania major promastigotes, resazurin fluorescence viability; in the data active means inhibition above about 50%;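 further: promastigotes grown with compound for 44 hours at 28 °C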
bCat KO growth = beta-catenin-lacking colon tumor cell growth suppression; HCT116 beta-catenin knockout viability, CellTiter-Glo, 60 h; hits give low values; viability, % at 10 µM; 140,000 tested, 1.5% active; AID 818;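 active means viability at or under a set limit, the compound median less 4 SD, cut at about 6% in these data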;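 further: 0% = Hyamine 1622 control at 20 µM and 100% = untreated cell control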
* = called active by the depositor; nt = no result given. Compounds with a hit are over-represented: about 9.6% of the library has one in this group of screens.

SMILES | TNAP inh no acc | PTEN del growth | TNAP act hiacc | TNAP inh hiacc | L major viab | bCat KO growth
COc1cc(/C=C2\CC/C(=C\c3cc(OC)c(O)c(OC)c3)C2=O)cc(OC)c1O | 61.1* | 2.5* | 0.4 | 57.3* | 57.8* | 2.1*
O=C1CC(c2ccco2)Cc2nc(Nc3ccc(F)cc3)ncc21 (stereo unspecified) | -5.0 | 70.6 | 1.1 | -5.7 | 16.4 | 76.6
CCCN(Cc1ccccc1)C(=S)NC(=O)c1ccccc1[N+](=O)[O-] | -14.9 | nt | 1 | -4.1 | -8.9 | nt
Cc1cc(C)cc(NC(=S)NC2CC3CCCC(C2)N3C2CCCC2)c1 (stereo unspecified) | -67.6 | nt | 1.1 | -7.4 | 52.9* | nt
CCOc1ccc(C(=O)NC(=S)Nc2ccccc2N2CCCCC2)cc1[N+](=O)[O-] | -21.2 | 57.7 | 1 | 2.6 | 95.1* | 55.9
COc1ccccc1C(=O)OCC(=O)Nc1cc(S(=O)(=O)N2CCOCC2)ccc1N1CCCC1 | -11.7 | nt | 1.1 | -5.3 | -1.3 | nt
Cn1c(C(=O)N2CCN(c3ccc(Cl)cc3)CC2)cc2c(=O)[nH]c3ccccc3c21 | -13.2 | 44.7 | 1.1 | -5.0 | 12.5 | 23.0
Cc1ccc(Nc2nnc(C3C(=O)N(C)C4(C)CC3c3cc(Br)ccc3O4)s2)cc1 (stereo unspecified) | 3.2 | 64.3 | 1 | -1.8 | 68.8* | 70.6
CCN1CCN(c2nc(-c3ccncc3)nc3ccccc23)CC1 | -2.5 | 24.0 | 1 | -1.5 | 99.9* | 26.4
COC(=O)[C@@]1(Cc2ccc(F)cc2)[C@H]2c3cc(C(=O)N4CCCC4)n(CCc4c[nH]c5ccc(OC)cc45)c3C[C@H]2CN1C(=O)c1ccccc1 | -7.3 | 44.1 | 1 | -2.5 | 78.6* | 54.5
O=C(CN1CCN(c2ccc(F)cc2)CC1)Nc1ccccc1[N+](=O)[O-] | 3.2 | nt | 1 | 0.2 | -3.7 | nt
CCOc1ccc2nc(NC(=O)C3CCCN(S(=O)(=O)c4cccs4)C3)sc2c1 (stereo unspecified) | -1.5 | 46.7 | 1 | -0.1 | 54.5* | 52.5
O=C(NCCCN1CCN(CCCNC(=O)c2cc([N+](=O)[O-])ccc2Cl)CC1)c1cc([N+](=O)[O-])ccc1Cl | -5.1 | 83.4 | 1.1 | -7.8 | -4.7 | 87.1
COCCN=C1Sc2nc3ccc(C)cc3cc2CN1Cc1ccco1 | -1.4 | 92.0 | 1 | 3.3 | 59.9* | 92.3
COCCn1c(-c2ccc(-c3ccc([N+](=O)[O-])cc3Br)o2)nc2c1c(=O)[nH]c(=O)n2CC(C)C | 11.8 | nt | 1 | 3.5 | 72.6* | nt
CCOC(=O)c1cc2c(ccn2C)n1Cc1cc(C)ccc1C | -0.5 | 94.1 | 1 | -2.8 | 93.4* | 85.0
O=C(COc1ccccc1)NCC(=O)N/N=C/c1ccco1 | -0.4 | 104.8 | 1 | 1.8 | 56.0* | 100.7
CCc1ccc(-c2cc(C(=O)N/N=C/c3ccco3)[nH]n2)cc1 | 50.8* | nt | 1 | -1.0 | 12.2 | nt
O=C(Nc1ncc(Cc2ccc(C(F)(F)F)cc2)s1)c1ccc(-c2cccc([N+](=O)[O-])c2)o1 | 3.1 | 45.6 | 1 | -2.3 | 89.9* | 33.8
O=C(CNS(=O)(=O)c1cccs1)NCc1ccccc1 | -13.7 | nt | 1 | -4.1 | 1.6 | nt
COc1cc(NC(=O)c2ccc(OC)c([N+](=O)[O-])c2)ccc1NC(=O)c1cccs1 | -11.3 | 97.8 | 1.1 | -6.7 | 84.3* | 100.1
C=CCc1cc(Cl)ccc1OCCOCCNCCOC | 26.0 | 90.8 | 1 | -2.3 | 99.4* | 92.5
CCCNc1sc(S(=O)(=O)CCC)nc1S(=O)(=O)c1ccc(C)cc1 | -12.7 | nt | 1 | -3.0 | -3.6 | nt
Cc1cnc(NC(=O)CC2CCCC2)s1 | 2.5 | nt | 1 | 3.0 | -2.5 | nt
Cc1cc(O)c(C=Nc2cccc(Cl)c2)c(=O)o1 | 7.0 | 96.3 | 1 | 0.1 | -10.4 | 93.5
SMILES | TNAP inh no acc | PTEN del growth | TNAP act hiacc | TNAP inh hiacc | L major viab | bCat KO growth
O=C(Nc1ccc(S(=O)(=O)N2CCCC2)cc1)C1CCCN1C(=O)c1cccs1 (stereo unspecified) | -4.3 | nt | 1 | 0.5 | -7.9 | nt
O=C(COC(=O)c1cc(-c2ccc(F)cc2)nc2ccccc12)NCC1CCCO1 (stereo unspecified) | 5.1 | nt | 1 | 1.9 | -1.3 | nt
O=C(NCc1ccccc1F)c1ccc(S(=O)(=O)Nc2cccc(C(F)(F)F)c2)cc1 | 17.6 | 85.8 | 1 | -4.0 | -1.3 | 91.3
Oc1ccc(-c2cn3cc(C(F)(F)F)ccc3n2)cc1 | -13.4 | 87.8 | 1 | 0.2 | 51.3* | 84.4
O=C(Cn1nnc(-c2ccc(CN3CCOCC3)cc2)n1)N(c1ccccc1)c1ccccc1 | -8.2 | nt | 1 | -1.0 | 70.2* | nt
CCCN1CCN(C(=O)Cn2cnc3ccc(S(=O)(=O)N4CCC(C)CC4)cc3c2=O)CC1 | -1.0 | nt | 1 | 0.4 | 93.5* | nt
Oc1ccccc1-c1nc(N2CCCC2)c2ccccc2n1 | -26.8 | 86.7 | 1.1 | -11.2 | 0.0 | 85.1
CNC(=O)C1=C(C)NC(=S)NC1c1cc2c(cc1OC)CCCC2 (stereo unspecified) | -11.1 | 104.5 | 1 | -0.8 | -3.7 | 99.3
COc1ccc(CC2(CO)CCN(Cc3cnc(-c4ccccc4C)nc3)CC2)cc1 | -1.4 | nt | 1 | -1.1 | -4.7 | nt
Fc1cccc(NC(=S)N2CCn3cccc3C2c2cccnc2)c1 (stereo unspecified) | -8.4 | nt | 1 | -2.7 | 92.4* | nt
Cc1cc(C)n2nc(SCc3nnc(-c4ccccc4Br)o3)nc2n1 | -12.0 | nt | 1.1 | -7.5 | -4.7 | nt
Oc1ccc(N2CCN(C(c3cccnc3)c3nnnn3Cc3ccccc3)CC2)cc1 (stereo unspecified) | -12.5 | 68.2 | 1 | -3.9 | 64.8* | 59.3
O=C(NCc1ccco1)c1cccc(NS(=O)(=O)c2ccccc2F)c1 | -2.2 | 95.4 | 1 | -2.6 | -4.8 | 96.9
CCOc1ccc(C(=O)Nc2c3c(nn2-c2ccc(F)cc2)CS(=O)C3)cc1 (stereo unspecified) | -12.1 | 94.2 | 1 | -1.7 | 2.4 | 81.5
Cc1nn(C(C)C(=O)O)c(=O)c2ccccc12 (stereo unspecified) | -8.3 | nt | 1.1 | -8.3 | 8.3 | nt
CCC(C)C(NC(=O)C1CCC(C)CC1)C(=O)Nc1ccc(OC)cc1OC (stereo unspecified) | -10.2 | nt | 1 | 0.3 | 14.8 | nt
COc1ccccc1C(=O)Nc1ccc2c(c1)OCCO2 | -4.3 | 67.4 | 1 | -0.7 | -5.8 | 77.0
C/C(=N\NC(=O)CSCc1ccccc1Cl)c1cc(O)ccc1O | 75.1* | nt | 0.9 | 6.4 | 40.6 | nt
COc1ccc(-c2csc(NC3=NCCCCC3)n2)cc1 | -23.1 | 78.9 | 1 | 0.4 | 88.5* | 70.9
O=C(CSc1ccccc1)Nc1cc(S(=O)(=O)N2CCOCC2)ccc1N1CCOCC1 | 9.5 | nt | 1.1 | -5.3 | 29.9 | nt
O=C(N/N=C/c1cccs1)c1cc(-c2ccncc2)nc2ccccc12 | 0.2 | 13.4 | 1 | -0.2 | 13.8 | 16.5

Source: PubChem
